From ChEMBL document CHEMBL4622973, “Discovery of Potent Small-Molecule SIRT6 Activators: Structure-Activity Relationship and Anti-Pancreatic Ductal Adenocarcinoma Activity” (J Med Chem, 2020)
Active and inactive are the calls of the source. The calls are words filed in the database; no cut-off is given here.

How the values were obtained:
[1] = target: T1, NAD-dependent protein deacylase sirtuin-6 (Homo sapiens, UniProt Q8N6T7); assay: Activation of N-terminal his-tagged human SIRT6 expressed in Escherichia coli M15 [pREP4] assessed as increase in peptide demyristoylation at 20 uM incubated for 120 mins using Ac-EALPKK(Myr)-AMC substrate by FDL assay relative to control
Outline: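 Demyristoylation: 1 µM recombinant SIRT6 preincubated with compound for 20 min at 37 °C in 50 mM Tris-HCl pH 8.0, BSA 1 mg/mL, 1 mM DTT, with 10 µM Ac-EALPKK(Myr)-AMC. Started with 1 mM NAD and run 120 min at 37 °C. Developed 120 min at 37 °C with 5 mg/mL trypsin/8 mM nicotinamide. Fluorescence read. Mean ± s.d., triplicate wells, three independent experiments.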

[2] = target: T1, NAD-dependent protein deacylase sirtuin-6; assay: Binding affinity to N-terminal his-tagged human SIRT6 expressed in Escherichia coli M15 [pREP4] assessed as change in melting temperature at 20 uM by SYPRO orange dye based DSF assay
Bel-7402 = assay: Antiproliferative activity against human Bel7402 cells assessed as reduction in cell viability incubated for 72 hrs by MTT assay; format: functional, cell-based
SK-OV-3 = assay: Antiproliferative activity against human SKOV3 cells assessed as reduction in cell viability incubated for 72 hrs by MTT assay; format: functional, cell-based
NCI-H1975 = assay: Antiproliferative activity against human NCI-H1975 cells assessed as reduction in cell viability incubated for 72 hrs by MTT assay; format: functional, cell-based
BXPC-3 = assay: Inhibition of colony formation in human BxPC3 cells incubated for 9 to 18 days by crystal violet staining based assay; format: functional, cell-based
Outline: (§1)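 Cells are seeded per well at the line-specific density: BXPC-3 750, PANC-1 500, AsPC-1 2200, MIAPaCa-2 500. Compound at several concentrations is added after 24 h. Incubation runs 9–18 days (BXPC-3 18 days, PANC-1 14 days). Cells are then fixed with 4% paraformaldehyde and stained with crystal violet, and colonies of more than 50 cells are counted.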

MIA PaCa-2 = assay: Inhibition of colony formation in human MIAPaCa2 cells incubated for 9 to 18 days by crystal violet staining based assay; format: functional, cell-based; outline: as §1
PANC-1 [3] = assay: Induction of cell cycle arrest in human PANC1 cells assessed as increase in accumulation at G2 phase incubated for 48 hrs by propidium iodide staining based flow cytometry; format: functional
Outline: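 PANC-1 and BXPC-3 cells in 6-well plates treated with a concentration series for 48 h. Stained with 50 µg/mL propidium iodide for 30 min in the dark. DNA content analysed by flow cytometry for cell-cycle phase distribution.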

PANC-1 [4] = assay: Induction of apoptosis in human PANC1 cells incubated for 48 hrs by propidium iodide and Annexin V-FITC staining based flow cytometry; format: functional, cell-based
Outline: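 PANC-1 and BXPC-3 cells seeded in 6-well plates and treated with a concentration series for 48 h. Stained with Annexin V-FITC and propidium iodide for 10 min in the dark. Annexin V+ populations measured by flow cytometry.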

ASPC1 = assay: Inhibition of cell migration of human AsPC1 cells at 10 umol/L incubated for 24 hrs by inverted microscopy relative to control; format: functional; details: ASPC1, 24 h
Outline: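 PDAC cells are grown to a confluent monolayer at 37 °C in 5% CO2. The monolayer is scratched with a 200 μL pipette tip to make a gap of constant width, then washed with PBS. Cells are exposed to a range of compound concentrations. They are imaged by inverted microscope after 24 h. Migrated cells are counted by hand, and inhibition is expressed relative to untreated wells (100%).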

[5] = target: T1, NAD-dependent protein deacylase sirtuin-6; assay: Binding affinity to SIRT6 in human PANC1 cells assessed as protection of SIRT6 protein from temperature-dependent degradation at 25 uM incubated for 72 hrs by CETSA; format: cell-based; details: PANC-1
Outline: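 Cells treated with compound (25 μM) or DMSO for 72 h, washed, resuspended in PBS with protease inhibitor cocktail, split into aliquots heated 3 min at a temperature gradient. Lysed by three freeze–thaw cycles, centrifuged at 4 °C for 15 min; soluble SIRT6 in supernatant detected by western blot. Triplicate.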

[6] = target: T1, NAD-dependent protein deacylase sirtuin-6; assay: […] in human PANC1 cells assessed as reduction in H3K9ac levels incubated for 72 hrs by Western blot analysis; format: cell-based; details: PANC-1
Outline: (§2)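 Cells incubated 72 h with various compound concentrations; whole-cell RIPA lysates with protease inhibitors, BCA-normalised, separated on 12% SDS-PAGE, transferred to PVDF, blocked in 5% milk or BSA. Probed 10 h at 4 °C with antibodies to SIRT6, acetyl-H3K9/K18/K56, total H3, Lin28b, Myc, IGF2BP3, β-actin; HRP secondary, chemiluminescent detection.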

[7] = target: T1, NAD-dependent protein deacylase sirtuin-6; assay: […] in human BxPC3 cells assessed as reduction in H3K18ac levels incubated for 72 hrs by Western blot analysis; format: cell-based; details: BXPC-3; outline: as §2
[8] = target: T1, NAD-dependent protein deacylase sirtuin-6; assay: […] in human PANC1 cells assessed as reduction in H3K56ac levels incubated for 72 hrs by Western blot analysis; format: cell-based; details: PANC-1; outline: as §2
[9] = target: T1, NAD-dependent protein deacylase sirtuin-6; assay: […] in human BxPC3 cells assessed as reduction in IGF2BP3 expression levels at 25 uM incubated for 72 hrs by Western blot analysis; format: cell-based; details: BXPC-3; outline: as §2
[10] = Half life in Sprague-Dawley rat at 10 mg/kg, po after 0.083 to 24 hrs by LC-MS/MS analysis; format: ADME, organism-based; details: in vivo
Outline: (§3)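 Male Sprague-Dawley rats, 6-8 weeks old. Dosing solution of 10 (PO) or 2 (IV) mg/mL in 5% DMSO, 10% Solutol and 85% saline, pH 7. Blood taken by cardiac puncture at 0.083–24 h (PO) or 0.25–24 h (IV). Plasma levels measured by LC-MS/MS. Values are mean ± SD, n = 3.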

[11] = Clearance in Sprague-Dawley rat at 2 mg/kg, iv after 0.25 to 24 hrs by LC-MS/MS analysis; format: ADME, organism-based; details: in vivo; outline: as §3
[12] = Cmax in Sprague-Dawley rat at 2 mg/kg, iv after 0.25 to 24 hrs by LC-MS/MS analysis; format: ADME, organism-based; set-up: dose 2 mg/kg, route intravenous; details: in vivo; outline: as §3
[13] = AUC (0 to t) in Sprague-Dawley rat at 2 mg/kg, iv after 0.25 to 24 hrs by LC-MS/MS analysis; format: ADME, organism-based; details: in vivo; outline: as §3
[14] = AUC (0 to infinity) in Sprague-Dawley rat at 2 mg/kg, iv after 0.25 to 24 hrs by LC-MS/MS analysis; format: ADME, organism-based; set-up: dose 2 mg/kg, route intravenous, time infinity; details: in vivo; outline: as §3
[15] = target: NAD-dependent protein deacetylase sirtuin-2 (Homo sapiens, UniProt Q8IXJ6); assay: Inhibition of SIRT2 (unknown origin) by FDL assay
Outline: (§4)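 Selectivity testing by FDL assay at concentrations up to 200 µM. SIRT1-2 assays run by an outside contract provider. Values reported as IC50.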

Histone deacetylase 5 = Histone deacetylase 5 (Homo sapiens, UniProt Q9UQL6); assay: Inhibition of HDAC5 (unknown origin) by FDL assay; outline: as §4
Histone deacetylase 7 = Histone deacetylase 7 (Homo sapiens, UniProt Q8WUI4); assay: Inhibition of HDAC7 (unknown origin) by FDL assay; outline: as §4
Histone deacetylase 9 = Histone deacetylase 9 (Homo sapiens, UniProt Q9UKV0); assay: Inhibition of HDAC9 (unknown origin) by FDL assay; outline: as §4
[16] = target: Polyamine deacetylase HDAC10 (Homo sapiens, UniProt Q969S8); assay: Inhibition of HDAC10 (unknown origin) by FDL assay; outline: as §4
Chain of Polyamine deacetylase HDAC10 (Q969S8 whole entry): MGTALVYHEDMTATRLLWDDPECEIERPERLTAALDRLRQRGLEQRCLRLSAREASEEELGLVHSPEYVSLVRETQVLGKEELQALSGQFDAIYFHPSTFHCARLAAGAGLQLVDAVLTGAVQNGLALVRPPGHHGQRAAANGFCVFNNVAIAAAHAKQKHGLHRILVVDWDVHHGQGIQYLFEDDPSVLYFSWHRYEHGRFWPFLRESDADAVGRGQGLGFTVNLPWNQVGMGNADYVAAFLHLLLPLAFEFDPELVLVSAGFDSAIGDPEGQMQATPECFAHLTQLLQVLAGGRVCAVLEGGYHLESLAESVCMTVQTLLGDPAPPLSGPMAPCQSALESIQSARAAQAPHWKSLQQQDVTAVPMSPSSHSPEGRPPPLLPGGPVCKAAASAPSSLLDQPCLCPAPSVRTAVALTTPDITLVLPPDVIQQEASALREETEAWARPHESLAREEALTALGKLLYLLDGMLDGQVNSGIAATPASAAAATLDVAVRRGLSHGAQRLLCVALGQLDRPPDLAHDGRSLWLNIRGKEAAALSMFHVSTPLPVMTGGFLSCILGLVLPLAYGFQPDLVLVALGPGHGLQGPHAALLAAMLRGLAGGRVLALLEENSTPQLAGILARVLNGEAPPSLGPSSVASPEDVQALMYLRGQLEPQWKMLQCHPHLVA

T1 sequence (Q8N6T7 whole entry): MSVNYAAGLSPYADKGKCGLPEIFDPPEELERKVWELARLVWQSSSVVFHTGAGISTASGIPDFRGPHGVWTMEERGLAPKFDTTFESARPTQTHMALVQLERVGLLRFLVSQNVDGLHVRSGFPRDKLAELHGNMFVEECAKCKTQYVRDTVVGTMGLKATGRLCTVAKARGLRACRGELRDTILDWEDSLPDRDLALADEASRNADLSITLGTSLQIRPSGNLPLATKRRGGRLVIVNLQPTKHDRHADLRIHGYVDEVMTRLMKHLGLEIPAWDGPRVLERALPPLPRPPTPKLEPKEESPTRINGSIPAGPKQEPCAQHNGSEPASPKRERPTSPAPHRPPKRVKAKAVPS
Chain of Histone deacetylase 9 (Q9UKV0 whole entry): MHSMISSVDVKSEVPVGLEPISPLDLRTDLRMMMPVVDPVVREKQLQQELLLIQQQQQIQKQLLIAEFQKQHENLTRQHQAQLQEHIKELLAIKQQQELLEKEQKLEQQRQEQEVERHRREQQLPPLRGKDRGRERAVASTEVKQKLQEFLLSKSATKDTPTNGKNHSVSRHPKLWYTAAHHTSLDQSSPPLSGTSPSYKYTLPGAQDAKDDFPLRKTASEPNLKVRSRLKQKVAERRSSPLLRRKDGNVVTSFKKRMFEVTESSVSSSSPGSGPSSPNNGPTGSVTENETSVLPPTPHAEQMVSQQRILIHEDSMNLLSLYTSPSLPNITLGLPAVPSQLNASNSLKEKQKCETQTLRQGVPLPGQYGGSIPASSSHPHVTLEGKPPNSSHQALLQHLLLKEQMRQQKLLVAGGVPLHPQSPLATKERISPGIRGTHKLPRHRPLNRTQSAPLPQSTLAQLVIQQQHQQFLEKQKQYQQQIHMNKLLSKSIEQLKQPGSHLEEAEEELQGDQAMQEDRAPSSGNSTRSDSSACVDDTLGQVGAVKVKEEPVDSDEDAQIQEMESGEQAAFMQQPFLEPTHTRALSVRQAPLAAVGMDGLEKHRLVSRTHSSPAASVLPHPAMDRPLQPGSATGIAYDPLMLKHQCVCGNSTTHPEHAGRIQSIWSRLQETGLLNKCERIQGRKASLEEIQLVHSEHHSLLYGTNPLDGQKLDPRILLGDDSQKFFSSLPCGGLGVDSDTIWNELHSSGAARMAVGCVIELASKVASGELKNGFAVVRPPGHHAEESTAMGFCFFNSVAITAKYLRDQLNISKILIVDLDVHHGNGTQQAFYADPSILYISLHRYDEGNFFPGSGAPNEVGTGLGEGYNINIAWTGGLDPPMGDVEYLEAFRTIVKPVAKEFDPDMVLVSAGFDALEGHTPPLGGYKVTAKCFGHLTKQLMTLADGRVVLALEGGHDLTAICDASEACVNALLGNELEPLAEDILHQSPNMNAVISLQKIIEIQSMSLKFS
Chain of NAD-dependent protein deacetylase sirtuin-2 (Q8IXJ6 whole entry): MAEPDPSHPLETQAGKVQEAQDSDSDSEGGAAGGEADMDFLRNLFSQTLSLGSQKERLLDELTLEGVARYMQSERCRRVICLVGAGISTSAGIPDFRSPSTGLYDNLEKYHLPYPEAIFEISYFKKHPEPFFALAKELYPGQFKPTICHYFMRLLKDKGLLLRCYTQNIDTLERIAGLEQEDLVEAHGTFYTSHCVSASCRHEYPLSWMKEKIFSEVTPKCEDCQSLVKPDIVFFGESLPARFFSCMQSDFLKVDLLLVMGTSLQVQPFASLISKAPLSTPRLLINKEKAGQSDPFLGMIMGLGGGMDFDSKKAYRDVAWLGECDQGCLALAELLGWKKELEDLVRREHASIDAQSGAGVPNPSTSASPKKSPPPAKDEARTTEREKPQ
Chain of Histone deacetylase 7 (Q8WUI4 whole entry): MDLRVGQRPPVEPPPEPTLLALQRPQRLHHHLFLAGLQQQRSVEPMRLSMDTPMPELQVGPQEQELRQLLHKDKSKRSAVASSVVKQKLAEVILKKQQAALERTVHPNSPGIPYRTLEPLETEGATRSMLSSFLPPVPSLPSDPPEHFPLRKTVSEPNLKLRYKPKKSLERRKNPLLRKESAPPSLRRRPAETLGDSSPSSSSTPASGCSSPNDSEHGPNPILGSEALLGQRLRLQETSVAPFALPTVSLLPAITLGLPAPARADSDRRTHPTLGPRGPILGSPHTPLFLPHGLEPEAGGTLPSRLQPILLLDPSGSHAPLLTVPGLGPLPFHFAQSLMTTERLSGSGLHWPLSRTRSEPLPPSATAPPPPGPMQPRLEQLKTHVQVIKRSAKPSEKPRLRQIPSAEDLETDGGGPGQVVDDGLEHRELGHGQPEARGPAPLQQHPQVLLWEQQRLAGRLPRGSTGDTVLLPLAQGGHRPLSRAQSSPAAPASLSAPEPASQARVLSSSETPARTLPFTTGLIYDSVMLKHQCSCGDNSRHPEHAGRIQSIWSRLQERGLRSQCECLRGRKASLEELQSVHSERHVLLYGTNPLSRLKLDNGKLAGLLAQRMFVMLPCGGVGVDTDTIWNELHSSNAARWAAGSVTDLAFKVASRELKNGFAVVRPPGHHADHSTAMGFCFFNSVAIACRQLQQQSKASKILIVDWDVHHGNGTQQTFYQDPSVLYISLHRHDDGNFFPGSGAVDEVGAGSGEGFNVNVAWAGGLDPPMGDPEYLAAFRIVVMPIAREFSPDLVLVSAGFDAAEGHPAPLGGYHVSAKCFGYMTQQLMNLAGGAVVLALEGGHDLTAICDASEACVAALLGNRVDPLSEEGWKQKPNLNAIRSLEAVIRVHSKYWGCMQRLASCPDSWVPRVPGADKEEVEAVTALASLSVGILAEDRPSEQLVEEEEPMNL
Chain of Histone deacetylase 5 (Q9UQL6 whole entry): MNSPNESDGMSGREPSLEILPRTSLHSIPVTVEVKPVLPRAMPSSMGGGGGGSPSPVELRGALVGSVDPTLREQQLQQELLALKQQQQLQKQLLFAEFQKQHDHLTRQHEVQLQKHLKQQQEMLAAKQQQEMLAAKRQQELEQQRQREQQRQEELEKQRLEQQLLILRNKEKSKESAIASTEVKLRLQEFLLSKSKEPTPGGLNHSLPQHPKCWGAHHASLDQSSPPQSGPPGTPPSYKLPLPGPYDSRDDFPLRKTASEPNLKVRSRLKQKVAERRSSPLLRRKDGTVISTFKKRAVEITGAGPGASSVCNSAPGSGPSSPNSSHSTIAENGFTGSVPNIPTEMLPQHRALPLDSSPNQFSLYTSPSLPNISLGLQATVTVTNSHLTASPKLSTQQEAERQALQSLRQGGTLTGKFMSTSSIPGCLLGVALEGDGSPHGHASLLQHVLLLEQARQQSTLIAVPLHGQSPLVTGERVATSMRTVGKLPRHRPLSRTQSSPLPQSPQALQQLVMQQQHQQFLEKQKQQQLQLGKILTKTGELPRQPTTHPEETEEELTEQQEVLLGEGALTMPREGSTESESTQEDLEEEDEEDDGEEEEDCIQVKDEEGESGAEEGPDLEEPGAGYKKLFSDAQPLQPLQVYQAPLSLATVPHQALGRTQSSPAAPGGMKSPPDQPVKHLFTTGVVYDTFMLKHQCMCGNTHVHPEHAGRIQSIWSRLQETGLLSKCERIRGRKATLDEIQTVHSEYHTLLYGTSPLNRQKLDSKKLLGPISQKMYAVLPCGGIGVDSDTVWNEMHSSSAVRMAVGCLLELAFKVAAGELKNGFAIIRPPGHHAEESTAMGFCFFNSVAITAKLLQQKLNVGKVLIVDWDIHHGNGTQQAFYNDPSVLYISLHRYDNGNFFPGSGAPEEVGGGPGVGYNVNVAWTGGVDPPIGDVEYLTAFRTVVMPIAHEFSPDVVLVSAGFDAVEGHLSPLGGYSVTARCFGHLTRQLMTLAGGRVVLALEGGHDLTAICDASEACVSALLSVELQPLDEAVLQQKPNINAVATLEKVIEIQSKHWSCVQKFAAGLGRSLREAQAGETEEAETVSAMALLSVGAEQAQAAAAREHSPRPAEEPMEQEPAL

With `O=C(NC(c1ccccc1)c1ccccc1)c1cc(-c2cc3ccccc3o2)nc2ccccc12` the Activity [1] was 1230%, the ΔTm [2] was 1.01 °C and the Activity (Bel-7402) was “Active”. The Activity (SK-OV-3) was “Active”, the Activity (NCI-H1975) was “Active” and the inhibition (BXPC-3) was “Dose-dependent effect”. The inhibition (MIA PaCa-2) was “Dose-dependent effect”, the Activity (PANC-1 [3]) was “Dose-dependent effect” and the Activity (PANC-1 [4]) was “Dose-dependent effect”. For the same compound, the inhibition at 10 µM (ASPC1) was 55.4%, the Activity [5] was “Active” and the inhibition [6] was “Dose-dependent effect”. For the same compound, the inhibition [7] was “Dose-dependent effect”, the inhibition [8] was “Dose-dependent effect” and the inhibition [9] was “Active”. The half-life [10] was 7.52 h, the CL [11] was 0.6 L/h/kg and the Cmax [12] was 5.12 µg/mL. For the same compound, the AUCt [13] was 3326.13 ng·mL·h, the AUC [14] was 3381.49 ng·mL·h and the IC50 [15] was > 200 µM. The IC50 (Histone deacetylase 5) was > 200 µM, the IC50 (Histone deacetylase 7) was > 200 µM and the IC50 (Histone deacetylase 9) was > 200 µM. For the same compound, the IC50 [16] was > 200 µM.
